Data as given in ChEMBL document CHEMBL4364301 (Eur J Med Chem, 2019).

Assays:
Format in all cases: functional
CWR22R [1] = test: Antiproliferative activity against human 22Rv1 cells assessed as T/C value at 3.2 uM incubated for 96 hrs by propidium iodide based 2D monolayer assay
Procedure, shortened: (§1)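 Cells were kept in RPMI 1640 with 25 mM HEPES, 10% FCS and gentamicin at 37 °C under 5% CO2, and plated at 4,000-20,000 cells/well. After 24 h recovery, compound in medium or medium alone (control wells) was added at 10 half-log concentrations from 0.0032 to 100 µM, in triplicate, with at most 0.3% DMSO. After 96 h, wells were PBS-washed, stained with 7 µg/ml PI and 0.1% Triton X-100, and fluorescence read at 530/620 nm. IC50 came from a 4-parameter fit, geometric mean.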

VCaP [2] = test: Antiproliferative activity against human VCaP cells assessed as T/C value at 3.2 x 10^-3 uM incubated for 96 hrs by propidium iodide based 2D monolayer assay
Procedure, shortened: (§2)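 VCaP cells in RPMI 1640 with 10% FCS at 37 °C, 5% CO2, seeded 4,000–20,000 cells/well and left 24 h before dosing. Compounds from DMSO stocks were diluted in half-log steps in medium, 10 concentrations 0.0032–100 μM, triplicate wells, max 0.3% DMSO. After 96 h, cells were washed, stained with 7 μg/ml propidium iodide plus 0.1% Triton X-100 for 1–2 h at room temperature, and fluorescence read at ex 530/em 620 nm.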

LNCaP [3] = test: Antiproliferative activity against human LNCAP cells assessed as T/C value at 1 x 10^-1 uM incubated for 96 hrs by propidium iodide based 2D monolayer assay; procedure, shortened: as §1
LNCaP [4] = test: Antiproliferative activity against human LNCAP cells assessed as T/C value at 1 x 10^2 uM incubated for 96 hrs by propidium iodide based 2D monolayer assay; procedure, shortened: as §1
VCaP [5] = test: Antiproliferative activity against human VCaP cells assessed as T/C value at 1 x 10^-1 uM incubated for 96 hrs by propidium iodide based 2D monolayer assay; procedure, shortened: as §1
CWR22R [6] = test: Antiproliferative activity against human 22Rv1 cells assessed as T/C value at 1 x 10^-1 uM incubated for 96 hrs by propidium iodide based 2D monolayer assay; procedure, shortened: as §1
DU-145 [7] = test: Antiproliferative activity against human DU145 cells assessed as T/C value at 3.2 uM incubated for 96 hrs by propidium iodide based 2D monolayer assay; procedure, shortened: as §1
LNCaP [8] = test: Antiproliferative activity against human LNCAP cells assessed as T/C value at 1 x 10^1 uM incubated for 96 hrs by propidium iodide based 2D monolayer assay; procedure, shortened: as §1
LNCaP [9] = test: Antiproliferative activity against human LNCAP cells assessed as T/C value at 3.2 x 10^1 uM incubated for 96 hrs by propidium iodide based 2D monolayer assay; procedure, shortened: as §1
LNCaP [10] = test: Antiproliferative activity against human LNCAP cells assessed as T/C value at 1 uM incubated for 96 hrs by propidium iodide based 2D monolayer assay; procedure, shortened: as §1
VCaP [11] = test: Antiproliferative activity against human VCaP cells assessed as T/C value at 1 x 10^1 uM incubated for 96 hrs by propidium iodide based 2D monolayer assay; procedure, shortened: as §1
LNCaP [12] = test: Antiproliferative activity against human LNCAP cells assessed as reduction in cell growth incubated for 96 hrs by propidium iodide based 2D monolayer assay
Procedure, shortened: as §1, with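 “After” for “Cells were kept in RPMI 1640 with 25 mM HEPES, 10% FCS and gentamicin at 37 °C under 5% CO2, and plated at 4,000-20,000 cells/well. After”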

LNCaP [13] = test: Antiproliferative activity against human LNCAP cells assessed as T/C value at 3.2 uM incubated for 96 hrs by propidium iodide based 2D monolayer assay; procedure, shortened: as §1
CWR22R [14] = test: Antiproliferative activity against human 22Rv1 cells assessed as T/C value at 1 x 10^-2 uM incubated for 96 hrs by propidium iodide based 2D monolayer assay; procedure, shortened: as §1
LNCaP [15] = test: Antiproliferative activity against human LNCAP cells assessed as T/C value at 3.2 x 10^-3 uM incubated for 96 hrs by propidium iodide based 2D monolayer assay; procedure, shortened: as §1
CWR22R [16] = test: Antiproliferative activity against human 22Rv1 cells assessed as T/C value at 3.2 x 10^-1 uM incubated for 96 hrs by propidium iodide based 2D monolayer assay; procedure, shortened: as §1
DU-145 [17] = test: Antiproliferative activity against human DU145 cells assessed as T/C value at 3.2 x 10^1 uM incubated for 96 hrs by propidium iodide based 2D monolayer assay; procedure, shortened: as §1
CWR22R [18] = test: Antiproliferative activity against human 22Rv1 cells assessed as T/C value at 1 x 10^2 uM incubated for 96 hrs by propidium iodide based 2D monolayer assay; procedure, shortened: as §1
LNCaP [19] = test: Antiproliferative activity against human LNCAP cells assessed as T/C value at 3.2 x 10^-2 uM incubated for 96 hrs by propidium iodide based 2D monolayer assay; procedure, shortened: as §1
VCaP [20] = test: Antiproliferative activity against human VCaP cells assessed as T/C value at 3.2 x 10^-1 uM incubated for 96 hrs by propidium iodide based 2D monolayer assay; procedure, shortened: as §2
DU-145 [21] = test: Antiproliferative activity against human DU145 cells assessed as T/C value at 1 x 10^2 uM incubated for 96 hrs by propidium iodide based 2D monolayer assay; procedure, shortened: as §1
VCaP [22] = test: Antiproliferative activity against human VCaP cells assessed as reduction in cell growth incubated for 96 hrs by propidium iodide based 2D monolayer assay; procedure, shortened: as §2
DU-145 [23] = test: Antiproliferative activity against human DU145 cells assessed as reduction in cell growth incubated for 96 hrs by propidium iodide based 2D monolayer assay
Procedure, shortened: as §1, with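 “After” for “Cells were kept in RPMI 1640 with 25 mM HEPES, 10% FCS and gentamicin at 37 °C under 5% CO2, and plated at 4,000-20,000 cells/well. After”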

VCaP [24] = test: Antiproliferative activity against human VCaP cells assessed as T/C value at 3.2 x 10^1 uM incubated for 96 hrs by propidium iodide based 2D monolayer assay; procedure, shortened: as §2
VCaP [25] = test: Antiproliferative activity against human VCaP cells assessed as T/C value at 1 uM incubated for 96 hrs by propidium iodide based 2D monolayer assay; procedure, shortened: as §1
VCaP [26] = test: Antiproliferative activity against human VCaP cells assessed as T/C value at 3.2 uM incubated for 96 hrs by propidium iodide based 2D monolayer assay; procedure, shortened: as §1
LNCaP [27] = test: Antiproliferative activity against human LNCAP cells assessed as T/C value at 1 x 10^-2 uM incubated for 96 hrs by propidium iodide based 2D monolayer assay; procedure, shortened: as §1
CWR22R [28] = test: Antiproliferative activity against human 22Rv1 cells assessed as T/C value at 3.2 x 10^1 uM incubated for 96 hrs by propidium iodide based 2D monolayer assay; procedure, shortened: as §1
VCaP [29] = test: Antiproliferative activity against human VCaP cells assessed as T/C value at 3.2 x 10^-2 uM incubated for 96 hrs by propidium iodide based 2D monolayer assay; procedure, shortened: as §2
VCaP [30] = test: Antiproliferative activity against human VCaP cells assessed as T/C value at 1 x 10^2 uM incubated for 96 hrs by propidium iodide based 2D monolayer assay; procedure, shortened: as §1
VCaP [31] = test: Antiproliferative activity against human VCaP cells assessed as T/C value at 1 x 10^-2 uM incubated for 96 hrs by propidium iodide based 2D monolayer assay; procedure, shortened: as §1
CWR22R [32] = test: Antiproliferative activity against human 22Rv1 cells assessed as T/C value at 1 uM incubated for 96 hrs by propidium iodide based 2D monolayer assay; procedure, shortened: as §1
LNCaP [33] = test: Antiproliferative activity against human LNCAP cells assessed as T/C value at 3.2 x 10^-1 uM incubated for 96 hrs by propidium iodide based 2D monolayer assay; procedure, shortened: as §1
CWR22R [34] = test: Antiproliferative activity against human 22Rv1 cells assessed as reduction in cell growth incubated for 96 hrs by propidium iodide based 2D monolayer assay
Procedure, shortened: as §1, with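 “After” for “Cells were kept in RPMI 1640 with 25 mM HEPES, 10% FCS and gentamicin at 37 °C under 5% CO2, and plated at 4,000-20,000 cells/well. After”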

CWR22R [35] = test: Antiproliferative activity against human 22Rv1 cells assessed as T/C value at 3.2 x 10^-2 uM incubated for 96 hrs by propidium iodide based 2D monolayer assay; procedure, shortened: as §1
CWR22R [36] = test: Antiproliferative activity against human 22Rv1 cells assessed as T/C value at 3.2 x 10^-3 uM incubated for 96 hrs by propidium iodide based 2D monolayer assay; procedure, shortened: as §1

## CNC(=O)c1ccc(N2C(=S)N(c3ccc(C#N)c(C(F)(F)F)c3)C(=O)C2(C)C)cc1F [ENZALUTAMIDE]
CWR22R [1]
  T/C: 88%
VCaP [2]
  T/C: 106%
LNCaP [3]
  T/C: 89%
LNCaP [4]
  T/C: 6%
VCaP [5]
  T/C: 101%
CWR22R [6]
  T/C: 93%
DU-145 [7]
  T/C: 120%
LNCaP [8]
  T/C: 57%
LNCaP [9]
  T/C: 28%
LNCaP [10]
  T/C: 65%
VCaP [11]
  T/C: 85%
LNCaP [12]
  Activity: Dose-dependent effect
  IC70: 31.7 µM
LNCaP [13]
  T/C: 69%
CWR22R [14]
  T/C: 98%
LNCaP [15]
  T/C: 101%
CWR22R [16]
  T/C: 96%
DU-145 [17]
  T/C: 84%
CWR22R [18]
  T/C: 13%
LNCaP [19]
  T/C: 100%
VCaP [20]
  T/C: 88%
DU-145 [21]
  T/C: 19%
VCaP [22]
  Activity: Dose-dependent effect
  IC50: 53 µM
  IC70: > 100 µM
DU-145 [23]
  Activity: Dose-dependent effect
DU-145 [23]; DU-145, 96 h
  IC50: 32.3 µM
  IC70: 71.1 µM
VCaP [24]
  T/C: 85%
VCaP [25]
  T/C: 85%
VCaP [26]
  T/C: 85%
LNCaP [27]
  T/C: 92%
CWR22R [28]
  T/C: 57%
VCaP [29]
  T/C: 104%
VCaP [30]
  T/C: 44%
VCaP [31]
  T/C: 106%
CWR22R [32]
  T/C: 93%
LNCaP [33]
  T/C: 77%
CWR22R [34]
  Activity: Dose-dependent effect
CWR22R [34]; 22Rv1, 96 h
  IC70: 36.5 µM
CWR22R [35]
  T/C: 99%
CWR22R [36]
  T/C: 96%
